Screens from PubChem BioAssay.
Most compounds without a hit are left out; they make up all but 1.6% or so of the library.
Rpn11 inh: inhibitors of human proteasome Rpn11; O00487; calls only at 20 µM; actives 0.59% (n = 360,000); human 26S proteasome, Ub4-pepOG fluorescence polarization; 20S core pre-blocked with epoxomicin;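 active means inhibition at 20 µM, scaled to each plate's controls, above about 33%, limit read from the data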
PKA-R2B act: activators of human PKA-R2B complex | P22694+P31323 | PKA-R2B holoenzyme dissociation, Cy5-IP20 fluorescence polarization; R2B truncated from residue 108, S112A mutant; 0% DMSO only, 100% 113 µM cGMP | activation, % at 11.4 µM | actives 0.079% (n = 340,000) | AID 504700;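 active means activation above a cutoff set at the mean over all compounds plus 3 SD, cut at about 18% in these data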;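 further: higher means more holoenzyme dissociation and a rise in polarization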
Target sequence (P31323 whole entry, looked up, other chains not shown, the tested form may be a part): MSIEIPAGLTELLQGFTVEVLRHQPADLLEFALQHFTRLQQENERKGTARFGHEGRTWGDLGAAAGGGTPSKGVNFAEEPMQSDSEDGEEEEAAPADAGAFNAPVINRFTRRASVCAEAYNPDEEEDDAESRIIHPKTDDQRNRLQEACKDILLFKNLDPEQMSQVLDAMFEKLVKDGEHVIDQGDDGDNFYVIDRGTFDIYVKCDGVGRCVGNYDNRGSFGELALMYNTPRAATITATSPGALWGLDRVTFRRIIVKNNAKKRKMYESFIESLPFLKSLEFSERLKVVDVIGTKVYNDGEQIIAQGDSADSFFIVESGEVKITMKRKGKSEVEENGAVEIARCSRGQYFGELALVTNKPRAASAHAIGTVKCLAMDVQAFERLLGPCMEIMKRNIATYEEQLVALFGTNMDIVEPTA
PKA-R1A act: activators of PKA-R1A complex | P00514+P68181 | PKA-R1A dissociation, Cy5-IP20 fluorescence polarization; scaled: DMSO 0%, 113 µM cGMP 100% | activation, % at 11.4 µM | actives 0.083% (n = 340,000) | AID 504707;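 active means percent activation above the mean of all tested compounds plus 3 SD, cut at about 19% in these data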;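 further: higher means more PKAc released from R1A so a rise in polarization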
CSN deneddyl inh: CSN deneddylation inhibition; Purified CSN, SCF-Nedd8-OG deneddylation, fluorescence polarization; Q92905; actives 0.38% (n = 360,000); inhibition, % at 12.5 µM;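 active means pattern-corrected inhibition above about 35%, with an unprinted fluorescence ratio check between 0.5 and 1.5, limit read from the data, passing the limit was not always enough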;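 further: 0% = enzyme with substrate and 100% = substrate without enzyme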
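Test system: Human Csn5 produced in HEK293T cells | Compound: 12.5 µM single point | Times: 90 min, room temperature | Signal: Fluorescence polarization readout | Read-out basis: % inhibition of substrate cleavage by Csn5 | Controls: no-enzyme wells high, enzyme-with-substrate wells low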
HNF4A DNA FP: change in binding of human HNF4 alpha to DNA; actives 0.3% (n = 360,000); P41235; HNF4a-FITC DNA binding, fluorescence polarization, 1 h; AID 1224865; activity change, % at 10 µM; in the data active means activity change above about 30%, passing the limit was not always enough
TPT1 inhibitor: inhibitors of Candida albicans tRNA 2'-phosphotransferase TPT1; recombinant caTPT1, FP RNA substrate dephosphorylation; inhibition, % at 5 µM; actives 0.81% (n = 300,000); AID 1962;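 active means inhibition above the mean of all tested compounds plus 3 SD, set per screening campaign, cut at about 24% in these data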;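 further: plate controls were DMSO alone for no effect and ferristatin control at 100 nM for full effect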
TPT1 inh confirm: TPT1 (C. albicans) inhibition, confirmation | shares compounds with TPT1 inhibitor | recombinant caTPT1, fluorescence polarization, RNase T1 coupled | inhibition, % at 5 µM | actives 74% (n = 2,400) | AID 2149;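 active means inhibition above the primary screen limit, the mean inhibition of all tested compounds plus 3 SD, cut at about 25% in these data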
RNase T1 counter: counter-screen for TPT1 inhibitors: inhibitors of Aspergillus oryzae RNase T1; shares compounds with TPT1 inhibitor; RNase T1 cleavage, fluorescence polarization, 1536-well; inhibition, % at 5 µM; actives 83% (n = 2,400); AID 2153;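 active means inhibition above the solvent-only control well mean plus 3 SD, limit set per screening run, cut at about 23% in these data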;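 further: plate controls were DMSO wells with enzyme for no effect and wells without RNase T1 for full effect; inhibitors block cleavage so intact labeled substrate keeps polarization high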
Target sequence (P00651 whole entry, looked up): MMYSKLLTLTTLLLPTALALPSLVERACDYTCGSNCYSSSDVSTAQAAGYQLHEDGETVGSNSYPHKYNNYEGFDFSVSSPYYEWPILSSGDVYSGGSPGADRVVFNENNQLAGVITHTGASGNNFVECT
Rpn11 inh conf: confirmation of human proteasome Rpn11 inhibitors; actives 29% (n = 1,900); inhibition, % at 20 µM; purified human 26S proteasome, Ub4-pepOG fluorescence polarization; proteasome pretreated with epoxomicin; shares compounds with Rpn11 inh
MMP-2 counter-1: blocks human MMP-2, flagging nonselective RPN11 hits. shares compounds with Rpn11 inh. recombinant MMP-2, FRET peptide cleavage fluorescence. inhibition, % at 20 µM. actives 4% (n = 1,900);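 further: human MMP-2 activated beforehand with APMA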
Thrombin FP: thrombin (bovine) inhibition counter-screen. shares compounds with Rpn11 inh. bovine thrombin cleavage of Ub4-pepOG, fluorescence polarization. inhibition, % at 20 µM. actives 13% (n = 1,900);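 active means mean inhibition at least 40% at 20 µM, or signal 3 deviations below plate average, so some actives read negative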;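 further: plate controls were thrombin with DMSO for no effect and buffer wells lacking thrombin for full effect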
CSN deneddyl val: Csn5 (human) deneddylation inhibition, single-concentration validation | actives 62% (n = 540) | shares compounds with CSN deneddyl inh | inhibition, % at 16.6 µM | AID 720654 | Csn5 deneddylation of SCF-Nedd8OG, fluorescence polarization, 90 min; in the data active means inhibition above about 50%;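 further: 0% = DMSO with enzyme and 100% = no enzyme wells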
MMP-2 counter-2: blocks human MMP-2 in a CSN deneddylation counter-screen. actives 33% (n = 540). inhibition, % at 16.6 µM. recombinant MMP-2, FRET substrate fluorescence, 60 min. shares compounds with CSN deneddyl inh;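 active means corrected plate-normalized z-score of 5 or more, or -5 or less, or inhibition of 15% or more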;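 further: plate controls were DMSO wells with enzyme for no effect and buffer wells lacking MMP-2 for full effect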
Thrombin counter: blocks bovine thrombin in a CSN deneddylation counter-screen. actives 49% (n = 540). AID 720656. shares compounds with CSN deneddyl inh. bovine thrombin cleavage of Ub4-pepOG, fluorescence polarization. inhibition, % at 16.6 µM;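 active means inhibition at or above a set limit, with a fluorescence interference ratio between 0.5 and a set maximum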
* marks the source's active call; other numbers are inactive results; i = inactive; / = not tested or not shown; + = active, no number. Unless noted, no stated cut-off is given here; in the data, active means inhibition above about 40%; inactive means the rest.

SMILES	Rpn11 inh	PKA-R2B act	PKA-R1A act	CSN deneddyl inh	HNF4A DNA FP	TPT1 inhibitor	TPT1 inh confirm	RNase T1 counter	CSN deneddyl val	MMP-2 counter-2	Thrombin counter	others
O=C(COc1ccc(Cl)cc1)N(Cc1ccccc1)c1ccccn1	i	-11	-5	-4	-2	4	/	/	/	/	/
COc1cc(/C=C2/C(=O)NN(c3ccc(Cl)cc3)C2=O)cc(Br)c1O	+	2	-17	45*	-10	67*	112*	123*	-16	7	23*	Rpn11 inh conf=193*;MMP-2 counter-1=36;Thrombin FP=79*
CCCCN(C(=O)c1oc2ccc(OCC)cc2c1C)c1c(N)n(CC(C)C)c(=O)[nH]c1=O	i	-10	-14	-3	0	0	/	/	/	/	/
Cc1cc(/C=C2\SC(=S)N(C)C2=O)c(C)n1-c1cccc(O)c1	/	5	-4	37*	72*	78*	114*	117*	71*	4	94*
COc1ccc(CC(=O)Nc2ccc(-c3cn4cccc(C)c4n3)cc2)cc1OC	i	-1	2	-4	3	1	/	/	/	/	/
COc1cc(/C=C2\SC(=S)N(Nc3ncc(C(F)(F)F)cc3Cl)C2=O)ccc1O	+	-5	-2	67*	82*	27*	32*	43*	78*	-14	61*	Rpn11 inh conf=75*;MMP-2 counter-1=-20;Thrombin FP=75*
O=c1cc(O)c2c(=O)n(Cc3ccccc3)c3ccccc3c2o1	i	-7	1	3	5	5	/	/	/	/	/
CCN(CC)C(=O)CSc1nnc(-c2ccccn2)n1-c1ccccc1OC	i	-5	-7	2	-3	-2	/	/	/	/	/
Nc1[nH]c2cc([N+](=O)[O-])ccc2c1-c1ccccn1	/	6	4	64*	91*	101*	102*	105*	49	-5	44*
COc1cccc(NC(=O)CN(C)CC(=O)NC(C)c2ccccc2)c1 (stereo unspecified)	i	-4	-3	-6	-3	2	/	/	/	/	/
CC(=O)c1c(C)cc(C)c(CSc2ccccn2)c1C	i	3	9	1	1	-2	/	/	/	/	/
CC(C)OC(=O)c1cc(C(=O)c2cc(F)ccc2O)coc1=N	i	8	4	3	5	0	/	/	/	/	/
CC1=CN2C(=N)/C(=C/c3ccc([N+](=O)[O-])o3)C(=O)N=C2S1	/	4	-3	102*	66*	77*	118*	118*	52*	10	92*
CC(C)N1CCc2c(sc(NC(=O)c3ccc(S(=O)(=O)N4CCc5ccccc54)cc3)c2C(N)=O)C1	/	-5	4	47*	53*	82*	84*	93*	/	7	-84
Cc1ccc(/C=C/c2ccc(N(C)C)cc2)[n+](C)c1	/	1	3	47*	89*	36*	46*	56*	40*	-92*	68*
COc1ccc(N=Cc2c(O)c3ccccc3n2C(C)=O)cc1	/	-3	-9	61*	97*	122*	131*	128*	50*	-26	56*
Cc1ccc(NC(=O)CN(C)C(=O)c2cc(-c3ccco3)nc3ccccc23)cc1	i	-17	1	51*	-25	25*	10	14	/	10	-6
CN(C)C(=C(C#N)C#N)N1CCN(c2ccc(Cl)cc2)CC1	i	-6	10	-3	0	-3	/	/	/	/	/
CC(=O)c1ccc(N2CCN(C(=O)CCS(=O)(=O)c3ccc4c(c3)CCN4C(C)=O)CC2)cc1	i	-9	5	-3	7	-3	/	/	/	/	/
C=CCSC1=N/C(=C\C=C\c2ccco2)C(=O)S1	i	-9	-3	57*	1	29*	28*	38*	68*	30*	8
COc1ccc(-c2csc(C(O)c3ccc(F)cc3)n2)cc1OC (stereo unspecified)	i	/	/	-2	-4	/	/	/	/	/	/
C(=C\c1ccco1)/C1=NN(c2ccccc2)C(c2ccco2)C1 (stereo unspecified)	+	-9	-5	84*	33	53*	38*	47*	62*	-3	31*	Rpn11 inh conf=70*;MMP-2 counter-1=7;Thrombin FP=55*
N/C(Cc1cccs1)=N\OC(=O)COc1ccc(Cl)cc1Cl	i	-9	-2	-7	1	-4	/	/	/	/	/
COc1ccc(C(=O)NNC(=O)C23CC4CC(CC(C4)C2)C3)cc1OC	i	-15	3	-2	-1	/	/	/	/	/	/
O=C(NN1C(=O)/C(=C/c2ccc(O)c(O)c2)SC1=S)c1ccccc1	/	-2	-13	50*	33	31*	44*	57*	63*	20*	33*
O=c1c2cc(-c3ccccc3)sc2ncn1/N=C/c1ccco1	i	-4	1	3	-2	7	/	/	/	/	/
C=C(C)CN(CC)c1nc(N)c2c(N)nc3c(c2c1C#N)CC(=O)N3C12CC3CC(CC(C3)C1)C2	i	2	2	19	7	-5	/	/	/	/	/
O=C1/C(=C\c2ccc(O)cc2)SC(=S)N1/N=C/c1ccc(O)cc1	/	-1	-4	94*	106*	65*	62*	68*	38	-23	86*
Cc1ccc(/C=C2\SC(=S)N(CCCC(=O)Nc3cc(C)on3)C2=O)cc1	i	-1	-10	-5	4	-6	/	/	/	/	/
